Reference: ChEMBL document CHEMBL1140356, “Developing microcolin A analogs as biological probes” (Bioorg Med Chem Lett, 2005)

Columns and labels:
P388 [1] = test: Cytotoxicity against P-388 cell line (mouse T-cell leukemia cells); type: functional, cell-based
In short: (§1)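 Growth-inhibition assay on cultured cells, reported as IC50. […] used primary mouse lymphocytes, either PMA/ionomycin-stimulated or in a mixed lymphocyte reaction. C2C12 are nontransformed mouse myoblasts. BAE are primary bovine aortic endothelial cells.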

EL4 [2] = test: Cytotoxicity against EL-4 cell line (mouse thymoma cells); type: functional, cell-based; in short: as §1
EL4 [3] = test: Cytotoxicity against EL-4 cell line (mouse thymoma); type: functional, cell-based
In short: (§2)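 Cell proliferation inhibition measured in cultured cells; value reported as IC50.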

P388 [4] = test: Cytotoxicity against P-388 cell line (mouse T-cell leukemia); type: functional, cell-based; in short: as §2
[5] = Cytotoxicity against mouse PMA ionomycin-stimulated lymphocytes; type: functional; in short: as §1
Jurkat = test: Cytotoxicity against Jurkat cell line (human T-cell leukemia cells); type: functional, cell-based; in short: as §1
[6] = Cytotoxicity against BAE cell line (bovine aortic endothelial cells); type: functional, cell-based; details: Bos taurus; in short: as §1
[7] = Cytotoxicity against C2C12 cell line (mouse myoblast cells); type: functional, cell-based; in short: as §1
N1E-115 = test: Cytotoxicity against N1E-115 cell line (mouse neuroblastoma cells); type: functional, cell-based; in short: as §1
Mus musculus = species: Mus musculus; test: Cytotoxicity against mouse mixed lymphocyte reaction; type: functional; in short: as §1
EL4 [8] = test: Cytotoxicity against mouse thymoma cells (EL-4 cell lines); type: functional, cell-based; in short: as §1

Question: With `CCCCCCCC(=O)N(C)[C@@H](CC(C)C)C(=O)N[C@H](C(=O)N(C)[C@H](C(=O)N1C[C@@H](O)C[C@H]1C(=O)N1C(=O)C=C[C@H]1C)C(C)C)C(C)OC(C)=O` (some centres undefined) as the compound, how does the IC50 (P388 [1]) read?
Answer: 7000 nM

Question: And the IC50 (EL4 [2])?
Answer: 6000 nM

Question: Which IC50 (EL4 [3]) does the source give for `CC(=O)OC(C)[C@H](NC(=O)[C@H](CC(C)C)N(C)C(=O)CCOCCOCCOCCOCCNC(=O)CCCC[C@@H]1SC[C@@H]2NC(=O)N[C@@H]21)C(=O)N(C)[C@H](C(=O)N1C[C@@H](O)C[C@H]1C(=O)N1C(=O)C=C[C@@H]1C)C(C)C` (some centres undefined) here?
Answer: 10000 nM

Question: And the IC50 (P388 [4])?
Answer: 10000 nM

Question: Which results are given for `CCCCCCCC(=O)N(C)[C@@H](CC(C)C)C(=O)N[C@H](C(=O)N(C)[C@H](C(=O)N1C[C@@H](O)C[C@H]1C(=O)N1C(=O)C=C[C@@H]1C)C(C)C)C(C)OC(C)=O` (some centres undefined)?
Answer: IC50 [5]: 30.3 nM; IC50 (Jurkat): 39.4 nM; IC50 [6]: 36.7 nM; IC50 (P388 [1]): 66.7 nM; IC50 [7]: 43.4 nM; IC50 (N1E-115): 35.9 nM; IC50 (Mus musculus): 32.8 nM; IC50 (EL4 [8]): 45.6 nM

Question: For `CCCCCCCC(=O)N(C)[C@@H](CC(C)C)C(=O)N[C@H](C(=O)N(C)[C@H](C(=O)N1CCC[C@H]1C(=O)N1C(=O)C=C[C@@H]1C)C(C)C)C(C)OC(C)=O` (some centres undefined), which IC50 (P388 [1]) is on record?
Answer: 5000 nM

Question: What about the IC50 (EL4 [2]) of the same compound?
Answer: 6000 nM
